Measured values from ChEMBL document CHEMBL1250425, “New antimalarials with a triterpenic scaffold from Momordica balsamina” (Bioorg Med Chem, 2010).

What was measured:
Plasmodium falciparum [1] = assay: Antimalarial activity against chloroquine-sensitive Plasmodium falciparum 3D7 infected in erythrocytes after 48 hrs by SYBR Green 1-based fluorescence assay; type: functional, organism-based; details: 3D7, 48 h
Summary of the method: (§1)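 Parasites grown in fresh erythrocytes in RPMI 1640 with 25 mM HEPES, 6.8 mM hypoxanthine, 10% AlbuMAX II, 37 °C under 5% O2/3–5% CO2/N2. Compounds from DMSO stocks tested at 0.156–100 µg/mL in duplicate, with 1% parasitaemia ring stages at 2% haematocrit, 48 h at 37 °C. SYBR Green I lysis buffer added, 1 h dark at room temperature, fluorescence read at 485/535 nm, IC50 by nonlinear fit.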

Plasmodium falciparum [2] = assay: Antimalarial activity against chloroquine-resistant Plasmodium falciparum Dd2 infected in erythrocytes after 48 hrs by SYBR Green 1-based fluorescence assay; type: functional, organism-based; details: Dd2, 48 h; summary of the method: as §1
[3] = Selectivity index, ratio of IC50 for human MCF7 cells to IC50 for chloroquine-sensitive Plasmodium falciparum 3D7; type: toxicity, cell-based; details: read-out: Selectivity Index
[4] = Selectivity index, ratio of IC50 for human MCF7 cells to IC50 for chloroquine-resistant Plasmodium falciparum Dd2; type: toxicity, cell-based; details: read-out: Selectivity Index
MCF7 = assay: Cytotoxicity against human MCF7 cells after 24 hrs by MTT assay; type: cell-based; details: MCF7, 24 h
Summary of the method: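 MCF-7 grown in RPMI 1640 with 10% heat-inactivated horse serum, 2 mM L-glutamine, antibiotics; 5% CO2, 37 °C. 2 × 10^4 cells/well added to serially diluted compound, 24 h at 37 °C; MTT (5 mg/mL stock) 4 h, then 10% SDS overnight; OD 550 nm (ref 630 nm). Growth inhibition vs cell and medium controls; IC50 as mean ± SD of three experiments.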

| Structure (SMILES) | IC50 (Plasmodium falciparum [1]) | IC50 (Plasmodium falciparum [2]) | selectivity ratio [3] | selectivity ratio [4] | IC50 (MCF7) |
| --- | --- | --- | --- | --- | --- |
| CC(C)=C[C@H](O)C[C@@H](C)[C@H]1CC[C@@]2(C)[C@@H]3C=C[C@@]45OC[C@]3(CC[C@]12C)[C@@H]4CC[C@H](O)C5(C)C [KARAVILAGENIN E] | 7.4 µM | 8.2 µM | 4.2 | 3.7 | – |
| C=C(C)[C@@H](O)[C@H](O)C[C@@H](C)[C@H]1CC[C@@]2(C)[C@@H]3[C@@H](O)C=C4[C@@H](CC[C@H](O)[C@]4(C)CO)[C@]3(C)CC[C@]12C [BALSAMINAPENTAOL A] | 14.6 µM | 33 µM | 3.2 | 1.4 | – |
| COC(C)(C)/C=C/C[C@@H](C)[C@H]1CC[C@@]2(C)[C@@H]3[C@@H](O)C=C4[C@@H](CC[C@H](O)[C@]4(C)CO)[C@]3(C)CC[C@]12C [BALSAMINAGENIN B] | 18.7 µM | 19.2 µM | 1.8 | 1.8 | 34 µM |
| C[C@H](C/C=C/C(C)(C)O)[C@H]1CC[C@@]2(C)[C@@H]3[C@@H](O)C=C4[C@@H](CC[C@H](O)C4(C)C)[C@]3(C)C[C@@H](O)[C@]12C [CUCURBALSAMINOL A] | 13.2 µM | 17.6 µM | > 10.1 | > 7.6 | > 133 µM |
| C[C@H](C/C=C/C(C)(C)O)[C@H]1CC[C@@]2(C)[C@@H]3[C@@H](O)C=C4[C@@H](CC[C@H](O)[C@]4(C)CO)[C@]3(C)CC[C@]12C [BALSAMINAGENIN A] | 19.1 µM | 27.3 µM | 3.4 | 2.4 | 65.1 µM |
| CC(C)=C[C@H](O)C[C@@H](C)[C@H]1CC[C@@]2(C)[C@@H]3C(=O)C=C4[C@@H](CC[C@H](O)C4(C)C)[C@]3(C)CC[C@]12C [BALSAMINOL E] | 20.4 µM | 19.6 µM | 2.2 | 2.3 | 44.2 µM |
| CO[C@H]1C=C2[C@@H](CC[C@H](O)[C@]2(C)CO)[C@]2(C)CC[C@]3(C)[C@@H]([C@H](C)C[C@@H](O)C=C(C)C)CC[C@@]3(C)[C@H]12 [BALSAMINOL B] | 15.2 µM | 17.9 µM | 2 | 1.7 | 31 µM |
| CC(C)=CC(=O)C[C@@H](C)[C@H]1CC[C@@]2(C)[C@@H]3C(=O)C=C4[C@@H](CC[C@H](O)[C@]4(C)CO)[C@]3(C)CC[C@]12C [BALSAMINOL C] | 19.6 µM | 22.4 µM | 3.6 | 3.2 | 70.5 µM |
| CO[C@H]1C=C2[C@@H](CC[C@H](O)C2(C)C)[C@]2(C)C[C@@H](O)[C@]3(C)[C@@H]([C@H](C)C/C=C/C(C)(C)O)CC[C@@]3(C)[C@H]12 | 17.7 µM | 28.3 µM | 3.1 | 2 | 55.4 µM |
| CC(C)=C[C@H](O)C[C@@H](C)[C@H]1CC[C@@]2(C)[C@@H]3[C@@H](O)C=C4[C@@H](CC[C@H](O)[C@]4(C)CO)[C@]3(C)CC[C@]12C [BALSAMINOL A] | 17.1 µM | 23.5 µM | 2.3 | 1.7 | – |
| C[C@H](C/C=C/C(C)(C)O)[C@H]1CC[C@@]2(C)[C@@H]3[C@@H](O)C=C4[C@@H](CC[C@H](O)C4(C)C)[C@]3(C)CC[C@]12C | 30.6 µM | 50.1 µM | 1.5 | 0.9 | – |
| CC(=O)C[C@@H](C)[C@H]1CC[C@@]2(C)[C@@H]3C(=O)C=C4[C@@H](CC[C@H](O)[C@]4(C)CO)[C@]3(C)CC[C@]12C [BALSAMINOL D] | 25.9 µM | 45.6 µM | > 5.1 | > 2.9 | > 133 µM |
| COC(C)(C)/C=C/C[C@@H](C)[C@H]1CC[C@@]2(C)[C@@H]3[C@@H](O[C@H]4O[C@@H](CO)[C@H](O)[C@H](O)[C@@H]4O)C=C4[C@@H](CC[C@H](O)C4(C)C)[C@]3(C)CC[C@]12C [BALSAMINOSIDE A] | 4.6 µM | 4 µM | 4.2 | 4.7 | 19 µM |
